Results reported in ChEMBL document CHEMBL3875205, “Macrocyclic MEK1/2 inhibitor with efficacy in a mouse model of cardiomyopathy caused by lamin A/C gene mutation” (Bioorg Med Chem, 2017).
Calls of active or inactive are those of the source. The calls are words filed in the database; no cut-off is given here.

What was measured:
[1] = target: T1, Dual specificity mitogen-activated protein kinase kinase; MEK1/2 (Homo sapiens, UniProt P36507+Q02750); experiment: Inhibition of MEK1/2 in human HT-29 cells assessed as reduction in cell proliferation after 72 hrs by CellTiter-Glo assay; format: cell-based
T1 sequence (P36507 whole entry, looked up): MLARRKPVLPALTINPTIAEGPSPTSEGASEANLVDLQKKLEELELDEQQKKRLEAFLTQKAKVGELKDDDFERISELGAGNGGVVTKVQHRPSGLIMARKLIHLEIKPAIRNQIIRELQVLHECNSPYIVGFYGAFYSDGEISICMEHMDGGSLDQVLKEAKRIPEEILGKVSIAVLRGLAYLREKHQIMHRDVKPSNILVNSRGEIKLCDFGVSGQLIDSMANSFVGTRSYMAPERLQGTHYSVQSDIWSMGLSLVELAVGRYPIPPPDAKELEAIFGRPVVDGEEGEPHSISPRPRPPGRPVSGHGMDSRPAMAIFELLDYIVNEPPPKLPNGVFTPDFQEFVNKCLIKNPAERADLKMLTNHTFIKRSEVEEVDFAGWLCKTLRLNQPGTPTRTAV
T1 sequence (Q02750 whole entry, looked up): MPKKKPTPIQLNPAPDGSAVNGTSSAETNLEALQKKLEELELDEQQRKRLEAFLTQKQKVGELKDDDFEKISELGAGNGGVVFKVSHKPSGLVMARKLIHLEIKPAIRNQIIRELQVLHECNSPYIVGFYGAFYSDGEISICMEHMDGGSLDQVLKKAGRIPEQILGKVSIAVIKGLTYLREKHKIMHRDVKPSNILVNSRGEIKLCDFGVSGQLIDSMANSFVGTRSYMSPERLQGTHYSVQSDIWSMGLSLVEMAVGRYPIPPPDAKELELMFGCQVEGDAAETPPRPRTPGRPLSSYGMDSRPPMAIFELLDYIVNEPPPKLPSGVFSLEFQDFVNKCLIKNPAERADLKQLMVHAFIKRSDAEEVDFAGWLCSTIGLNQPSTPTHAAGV
Outline: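 HT-29 cells were plated at 2,000/well in DMEM or RPMI with 10% FBS and left overnight at 37°C, 5% CO2. Medium was replaced with compound at 3-fold dilutions from 3.3 µM to 4.5 nM. After 72 h, viability was read by CellTiter-Glo luminescence and IC50 calculated.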

[2] = Cardioprotective activity in LmnaH222P/H222P mouse model of cardiomyopathy assessed as reduction in myocardial fibrosis administered 6 days per week via oral gavage starting from 14 weeks of age up to 20 weeks of age by masson trichrome staining based assay; format: functional, tissue-based; conditions: Heart
Outline: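 Left ventricles from male mutant mice dosed 3 or 6 mg/kg/day by gavage (weeks 14–20) were fixed in 4% formaldehyde for 48 h, paraffin-embedded, cut at 5 μm and stained with Masson trichrome. Graded 0–4 for vacuolation and fibrosis: 0–2 no fibrosis with none, mild or moderate vacuolation; 3 mild fibrosis; 4 severe fibrosis. n = 5, 5, 6.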

[3] = (§1) Cardioprotective activity in LmnaH222P/H222P mouse model of cardiomyopathy assessed as left ventricular end diastolic diameter at 3 mg/kg/day, po administered 6 days per week via gavage starting from 14 weeks of age up to 20 weeks of age by echocardiographic method (reference value: 3.96 +/- 0.08 millimeter); format: functional, organism-based; conditions: Heart
[4] = as §1, with “at 6” for “at 3”; format: functional, organism-based; conditions: Heart
[5] = Cardioprotective activity in LmnaH222P/H222P mouse model of cardiomyopathy assessed as heart rate at 6 mg/kg/day, po administered 6 days per week via gavage starting from 14 weeks of age up to 20 weeks of age by echocardiographic method (reference value: 502.73 +/- 0.46 bpm); format: functional, organism-based
[6] = Cardioprotective activity in LmnaH222P/H222P mouse model of cardiomyopathy assessed as reduction in Nppa mRNA expression in heart at 3 to 6 mg/kg/day, po administered 6 days per week via gavage starting from 14 weeks of age up to 20 weeks of age by qRT-PCR method relative to placebo treated control; format: functional, organism-based
Outline: (§2)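 Hearts from male Lmna H222P/H222P mice gavaged 6 days/week, weeks 14–20, with vehicle or 3 or 6 mg/kg/day. Real-time RT-PCR with SYBR green and 200 nM of each primer; 95°C 2 min, then 50 cycles of 95°C 30 s and 62°C 30 s. ΔΔCT method normalized to Gapdh; fold change versus placebo (n = 5, 5, 6).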

[7] = Cardioprotective activity in LmnaH222P/H222P mouse model of cardiomyopathy assessed as heart rate at 3 mg/kg/day, po administered 6 days per week via gavage starting from 14 weeks of age up to 20 weeks of age by echocardiographic method (reference value: 502.73 +/- 0.46 bpm); format: functional, organism-based
[8] = system: Mus musculus; experiment: In vivo inhibition of MEK1/2 in LmnaH222P/H222P mouse model of cardiomyopathy assessed as reduction in ERK1/2 phosphorylation in quadriceps muscle at 6 mg/kg/day, po administered 6 days per week via gavage starting from 14 weeks of age up to 20 weeks of age by immunoblot method; format: functional, organism-based
Outline: (§3)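 Heart, liver and quadriceps from male mutant mice gavaged 3 or 6 mg/kg/day (weeks 14–20) were homogenized for protein. Proteins were run on SDS-PAGE, transferred to nitrocellulose and probed for phospho- and total ERK1/2 with HRP secondaries and chemiluminescence. Scanned blots were quantified as the pERK1/2 to total ERK1/2 ratio; n = 3, means ± SE.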

[9] = target: T1, Dual specificity mitogen-activated protein kinase kinase; MEK1/2; experiment: Inhibition of MEK1/2 in HEK293 cells assessed as reduction in ERK1/2 phosphorylation at 0.001 to 1 uM after 24 hrs by immunoblot method; format: cell-based
Outline: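 HEK-293 cells were grown in DMEM with 10% FBS, seeded at 5.0×10^5 per well and grown 24 h. After rinsing, they were exposed 24 h to serial dilutions from 1 to 0.001 µM final, or to Cremophor EL/saline vehicle. Cells were then washed with PBS, extracted and immunoblotted for phospho- and total ERK1/2.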

[10] = as §1, with “systolic” for “diastolic”, “3.32” for “3.96”, “0.1” for “0.08”; format: functional, organism-based; conditions: Heart
[11] = system: Mus musculus; experiment: In vivo inhibition of MEK1/2 in LmnaH222P/H222P mouse model of cardiomyopathy assessed as reduction in ERK1/2 phosphorylation in heart at 3 to 6 mg/kg/day, po administered 6 days per week via gavage starting from 14 weeks of age up to 20 weeks of age by immunoblot method; format: functional, organism-based; outline: as §3
[12] = system: Mus musculus; experiment: In vivo inhibition of MEK1/2 in LmnaH222P/H222P mouse model of cardiomyopathy assessed as reduction in ERK1/2 phosphorylation in liver at 3 to 6 mg/kg/day, po administered 6 days per week via gavage starting from 14 weeks of age up to 20 weeks of age by immunoblot method; format: functional, organism-based; outline: as §3
[13] = Cardioprotective activity in LmnaH222P/H222P mouse model of cardiomyopathy assessed as left ventricular fractional shortening at 3 mg/kg/day, po administered 6 days per week via gavage starting from 14 weeks of age up to 20 weeks of age by echocardiographic method (reference value: 16.36 +/- 1.08%); format: functional, organism-based; conditions: Heart
[14] = system: Mus musculus; experiment: (§4) In vivo inhibition of MEK1/2 in LmnaH222P/H222P mouse model of cardiomyopathy assessed as reduction in ERK1/2 activation-mediated muscular dystrophy by measuring increase in forelimb grip fatigue index at 6 mg/kg/day, po administered 6 days per week via gavage starting from 14 weeks of age up to 20 weeks of age; format: functional, organism-based
Outline: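 Forelimb grip strength was tested by an investigator blind to treatment on two consecutive days and normalized to body mass. Fatigue index = (C+D)/(A+B), where A–D are sums of pulls 1–3, 4–6, 10–12 and 13–15; a value of 1 means no fatigue. Mice were gavaged from weeks 14–20; n = 7 placebo, 6 treated.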

[15] = system: Mus musculus; experiment: as §4, with “inhibition of serum creatine phosphokinase activity” for “increase in forelimb grip fatigue index”; format: functional, organism-based
Outline: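 Serum from male Lmna H222P/H222P mice gavaged with vehicle or 3 or 6 mg/kg/day from 14 to 20 weeks of age was assayed for creatine phosphokinase activity. Means ± SE, n = 10 per group.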

[16] = Cardioprotective activity in LmnaH222P/H222P mouse model of cardiomyopathy assessed as reduction in Myl7 mRNA expression in heart at 6 mg/kg/day, po administered 6 days per week via gavage starting from 14 weeks of age up to 20 weeks of age by qRT-PCR method relative to placebo treated control; format: functional, organism-based; outline: as §2
[17] = as §1, with “systolic” for “diastolic”, “6” for “3”, “3.32” for “3.96”, “0.1” for “0.08”; format: functional, organism-based; conditions: Heart
[18] = Cardioprotective activity in LmnaH222P/H222P mouse model of cardiomyopathy assessed as left ventricular fractional shortening at 6 mg/kg/day, po administered 6 days per week via gavage starting from 14 weeks of age up to 20 weeks of age by echocardiographic method (reference value: 16.36 +/- 1.08%); format: functional, organism-based; conditions: Heart

Compound	IC50 [1]	Activity [2]	Activity [3]	Activity [4]	Activity [5]	Activity [6]	Activity [7]	inhibition [8]	inhibition [9]	Activity [10]	inhibition [11]	inhibition [12]	Activity [13]	inhibition [14]	inhibition [15]	Activity [16]	Activity [17]	Activity [18]
O=S1(=O)Nc2c(cc(F)c(F)c2Nc2ccc(I)cc2F)OCC(O)C(O)CC12CC2 (single isomer, unassigned; form 2)	400 nM																	
O=S1(=O)Nc2c(cc(F)c(F)c2Nc2ccc(I)cc2F)OCC(O)C(O)CC12CC2 (single isomer, unassigned; form 1)		Dose-dependent effect	4 mm	3.77 mm	502 bpm	Active	504 bpm	Active	Active	3.24 mm	Active	Active	19.4%	Active	Active	Active	3.02 mm	20.6%
